Read-outs that look alike come from different tables or passages of the source.
What was measured:
[1] = tested on: CD69 expression in anti-IgM stimulated whole blood; experiment: anti-IgM stimulated human whole blood, FACS for CD69; type: cell-based; details: read-out: anti-IgM stimulated whole blood CD69 expression IC50
[2] = tested on: chronic lymphocytic leukaemia (CLL) and non-Hodgkin's lymphoma; details: cited from earlier work
4T1 tumour = experiment: 4T1 breast cancer model, orthotopic in mammary fat pad, oral PI-3065; type: in vivo, female WT BALB/c mice; details: 75 mg/kg daily per os
Outline: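 Luciferase-labelled 4T1 cells (10^5) inoculated into the mammary/breast fat pad 12 h after the first oral dose of vehicle or test compound (75 mg/kg daily, 36 days). Tumour growth followed by luciferase imaging and caliper volume. Tumour weight and luciferase activity measured in tumours excised 35 days after inoculation. Metastasis incidence by H&E histology as % of tumour-bearing mice. Body weight change from day 0. Mann-Whitney test.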

[3] = tested on: pancreatic ductal adenocarcinoma (PDAC); experiment: KPC model of pancreatic ductal adenocarcinoma, treatment of palpable disease; type: in vivo, KPC mice
Outline: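 KPC mice (endogenous mutant KrasG12D and p53R172H in Pdx1+ pancreatic cells) developed palpable disease before vehicle or test compound (75 mg/kg) began. Read-outs were survival, macrometastases and pathology by H&E, Treg (% of CD4+) and CD44high cells (% of CD8+) in draining lymph nodes, and CD8+ cells (% of CD45+) in normal pancreas versus PDAC lesions. Mann-Whitney test.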

p110δ = p110δ (Homo sapiens, UniProt O00329); experiment: PI3K isoform inhibition, Ki and IC50; type: biochemical
Chain of p110δ (O00329 whole entry, species assumed, canonical isoform): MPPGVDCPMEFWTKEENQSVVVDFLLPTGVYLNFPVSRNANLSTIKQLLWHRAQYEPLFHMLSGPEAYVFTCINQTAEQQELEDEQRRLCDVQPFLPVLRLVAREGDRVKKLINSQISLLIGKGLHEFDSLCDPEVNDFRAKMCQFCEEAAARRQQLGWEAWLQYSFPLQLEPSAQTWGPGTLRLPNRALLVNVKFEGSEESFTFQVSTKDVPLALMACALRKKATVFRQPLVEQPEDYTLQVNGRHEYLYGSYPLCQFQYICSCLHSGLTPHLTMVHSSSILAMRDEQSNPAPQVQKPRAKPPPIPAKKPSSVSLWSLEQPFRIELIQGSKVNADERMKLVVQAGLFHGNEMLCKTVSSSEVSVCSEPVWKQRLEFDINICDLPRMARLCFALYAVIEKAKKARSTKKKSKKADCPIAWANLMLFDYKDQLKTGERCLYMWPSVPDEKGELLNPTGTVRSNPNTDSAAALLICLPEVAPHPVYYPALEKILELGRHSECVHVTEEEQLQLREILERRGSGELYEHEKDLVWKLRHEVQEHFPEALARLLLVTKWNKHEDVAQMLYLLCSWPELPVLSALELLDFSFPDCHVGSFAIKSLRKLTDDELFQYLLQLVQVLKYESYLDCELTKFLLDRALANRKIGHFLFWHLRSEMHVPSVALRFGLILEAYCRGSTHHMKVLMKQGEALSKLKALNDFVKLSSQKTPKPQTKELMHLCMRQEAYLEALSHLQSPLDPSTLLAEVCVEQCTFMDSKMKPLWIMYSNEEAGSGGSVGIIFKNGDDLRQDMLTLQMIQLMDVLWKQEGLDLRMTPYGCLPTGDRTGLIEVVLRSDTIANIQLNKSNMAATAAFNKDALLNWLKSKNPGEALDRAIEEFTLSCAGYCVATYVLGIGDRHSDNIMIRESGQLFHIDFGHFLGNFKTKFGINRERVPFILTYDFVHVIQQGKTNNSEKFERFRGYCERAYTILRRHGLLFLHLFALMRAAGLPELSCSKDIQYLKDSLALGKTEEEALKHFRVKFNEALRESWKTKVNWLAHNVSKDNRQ
Chain of p110δ (P27986 whole entry partner, species assumed, canonical isoform): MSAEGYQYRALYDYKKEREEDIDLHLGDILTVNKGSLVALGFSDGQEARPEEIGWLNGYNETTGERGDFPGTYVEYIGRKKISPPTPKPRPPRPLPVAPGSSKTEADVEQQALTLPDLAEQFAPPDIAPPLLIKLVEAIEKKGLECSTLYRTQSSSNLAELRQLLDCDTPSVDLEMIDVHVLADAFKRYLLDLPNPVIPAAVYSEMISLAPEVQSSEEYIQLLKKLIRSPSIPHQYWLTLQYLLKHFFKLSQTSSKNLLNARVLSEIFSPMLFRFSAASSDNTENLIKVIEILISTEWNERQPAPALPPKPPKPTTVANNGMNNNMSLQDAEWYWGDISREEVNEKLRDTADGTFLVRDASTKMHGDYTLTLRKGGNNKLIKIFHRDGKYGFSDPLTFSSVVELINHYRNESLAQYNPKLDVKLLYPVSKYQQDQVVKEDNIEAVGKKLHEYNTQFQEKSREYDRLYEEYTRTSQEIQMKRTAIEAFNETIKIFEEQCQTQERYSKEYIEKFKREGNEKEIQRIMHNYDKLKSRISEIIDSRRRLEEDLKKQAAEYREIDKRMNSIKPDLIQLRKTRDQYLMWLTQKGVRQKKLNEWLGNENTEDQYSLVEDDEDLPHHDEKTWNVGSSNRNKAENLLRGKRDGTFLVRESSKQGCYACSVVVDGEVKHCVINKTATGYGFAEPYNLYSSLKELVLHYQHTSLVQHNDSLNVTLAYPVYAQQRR

4T1 cells = experiment: Proliferation of 4T1 cells in vitro; type: cell-based, mouse; details: 4 h treatment, washing, MTS staining after 48 h culture
p110α = p110α (Homo sapiens, UniProt P42336); experiment: PI3K isoform inhibition, Ki and IC50; type: biochemical
Chain of p110α (P42336 whole entry, species assumed, canonical isoform): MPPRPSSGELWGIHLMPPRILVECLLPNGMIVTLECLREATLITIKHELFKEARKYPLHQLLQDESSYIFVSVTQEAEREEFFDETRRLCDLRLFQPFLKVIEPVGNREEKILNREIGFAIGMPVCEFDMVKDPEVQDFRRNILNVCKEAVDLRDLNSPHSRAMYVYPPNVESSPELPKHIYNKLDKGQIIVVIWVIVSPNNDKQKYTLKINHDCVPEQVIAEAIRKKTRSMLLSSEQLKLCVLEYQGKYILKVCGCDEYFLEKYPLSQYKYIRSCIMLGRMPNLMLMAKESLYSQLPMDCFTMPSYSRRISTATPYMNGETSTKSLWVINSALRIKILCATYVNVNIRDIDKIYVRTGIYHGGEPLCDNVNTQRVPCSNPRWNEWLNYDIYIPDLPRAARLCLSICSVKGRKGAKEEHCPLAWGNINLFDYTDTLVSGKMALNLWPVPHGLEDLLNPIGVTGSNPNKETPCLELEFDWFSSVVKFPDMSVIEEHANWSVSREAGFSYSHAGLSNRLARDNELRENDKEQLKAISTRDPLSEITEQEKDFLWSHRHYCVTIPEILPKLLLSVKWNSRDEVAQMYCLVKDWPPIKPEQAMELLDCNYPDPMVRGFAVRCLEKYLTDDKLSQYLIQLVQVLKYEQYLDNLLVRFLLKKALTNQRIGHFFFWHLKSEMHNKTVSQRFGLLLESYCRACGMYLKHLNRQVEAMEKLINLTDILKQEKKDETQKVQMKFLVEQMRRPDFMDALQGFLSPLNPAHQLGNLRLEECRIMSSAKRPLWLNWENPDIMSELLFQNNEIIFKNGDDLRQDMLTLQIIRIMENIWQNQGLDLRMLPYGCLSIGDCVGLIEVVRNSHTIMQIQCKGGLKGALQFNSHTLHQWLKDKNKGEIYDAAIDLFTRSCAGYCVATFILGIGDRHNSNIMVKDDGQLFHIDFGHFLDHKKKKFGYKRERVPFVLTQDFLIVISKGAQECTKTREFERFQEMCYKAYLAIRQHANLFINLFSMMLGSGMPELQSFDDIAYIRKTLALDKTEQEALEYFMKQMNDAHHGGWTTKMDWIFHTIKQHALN
Chain of p110α (P27986 whole entry partner, species assumed, canonical isoform): as the sequence (P27986 whole entry partner, species assumed, canonical isoform) above

72 protein kinases = experiment: KinaseProfiler assay; type: biochemical; details: at ≤ 10 μM
p110γ = p110γ (Homo sapiens, UniProt P48736); experiment: PI3K isoform inhibition, Ki and IC50; type: biochemical
Chain of p110γ (P48736 whole entry, species assumed, canonical isoform): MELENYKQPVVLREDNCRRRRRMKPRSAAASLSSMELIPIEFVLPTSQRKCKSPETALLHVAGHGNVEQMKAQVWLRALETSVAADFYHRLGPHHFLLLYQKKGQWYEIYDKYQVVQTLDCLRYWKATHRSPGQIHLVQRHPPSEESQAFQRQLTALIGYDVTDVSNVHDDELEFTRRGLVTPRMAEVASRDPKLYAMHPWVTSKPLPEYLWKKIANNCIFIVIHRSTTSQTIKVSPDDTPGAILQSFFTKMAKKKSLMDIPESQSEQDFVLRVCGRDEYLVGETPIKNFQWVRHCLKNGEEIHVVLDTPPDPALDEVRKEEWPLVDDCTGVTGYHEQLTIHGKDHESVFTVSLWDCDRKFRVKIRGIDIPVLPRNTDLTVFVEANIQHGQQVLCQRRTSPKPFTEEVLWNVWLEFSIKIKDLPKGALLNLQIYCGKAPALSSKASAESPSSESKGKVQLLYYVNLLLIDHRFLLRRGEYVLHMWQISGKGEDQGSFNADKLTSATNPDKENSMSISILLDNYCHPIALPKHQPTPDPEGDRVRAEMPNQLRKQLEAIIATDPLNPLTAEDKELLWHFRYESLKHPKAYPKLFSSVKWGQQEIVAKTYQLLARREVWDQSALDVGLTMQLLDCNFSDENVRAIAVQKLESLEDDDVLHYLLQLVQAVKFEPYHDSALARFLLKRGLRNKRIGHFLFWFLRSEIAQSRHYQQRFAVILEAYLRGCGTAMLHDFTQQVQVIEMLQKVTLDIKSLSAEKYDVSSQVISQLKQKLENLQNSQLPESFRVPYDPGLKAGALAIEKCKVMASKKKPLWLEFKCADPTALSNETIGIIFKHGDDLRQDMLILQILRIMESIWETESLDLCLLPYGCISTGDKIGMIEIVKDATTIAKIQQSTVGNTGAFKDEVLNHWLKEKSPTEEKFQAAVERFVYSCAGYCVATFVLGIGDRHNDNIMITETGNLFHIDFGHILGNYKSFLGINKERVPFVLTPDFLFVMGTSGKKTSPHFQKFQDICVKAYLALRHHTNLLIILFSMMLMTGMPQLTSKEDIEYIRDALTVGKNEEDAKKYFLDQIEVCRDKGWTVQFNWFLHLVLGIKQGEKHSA

p110β = p110β (Homo sapiens, UniProt P42338); experiment: PI3K isoform inhibition, Ki and IC50; type: biochemical
Chain of p110β (P42338 whole entry, species assumed, canonical isoform): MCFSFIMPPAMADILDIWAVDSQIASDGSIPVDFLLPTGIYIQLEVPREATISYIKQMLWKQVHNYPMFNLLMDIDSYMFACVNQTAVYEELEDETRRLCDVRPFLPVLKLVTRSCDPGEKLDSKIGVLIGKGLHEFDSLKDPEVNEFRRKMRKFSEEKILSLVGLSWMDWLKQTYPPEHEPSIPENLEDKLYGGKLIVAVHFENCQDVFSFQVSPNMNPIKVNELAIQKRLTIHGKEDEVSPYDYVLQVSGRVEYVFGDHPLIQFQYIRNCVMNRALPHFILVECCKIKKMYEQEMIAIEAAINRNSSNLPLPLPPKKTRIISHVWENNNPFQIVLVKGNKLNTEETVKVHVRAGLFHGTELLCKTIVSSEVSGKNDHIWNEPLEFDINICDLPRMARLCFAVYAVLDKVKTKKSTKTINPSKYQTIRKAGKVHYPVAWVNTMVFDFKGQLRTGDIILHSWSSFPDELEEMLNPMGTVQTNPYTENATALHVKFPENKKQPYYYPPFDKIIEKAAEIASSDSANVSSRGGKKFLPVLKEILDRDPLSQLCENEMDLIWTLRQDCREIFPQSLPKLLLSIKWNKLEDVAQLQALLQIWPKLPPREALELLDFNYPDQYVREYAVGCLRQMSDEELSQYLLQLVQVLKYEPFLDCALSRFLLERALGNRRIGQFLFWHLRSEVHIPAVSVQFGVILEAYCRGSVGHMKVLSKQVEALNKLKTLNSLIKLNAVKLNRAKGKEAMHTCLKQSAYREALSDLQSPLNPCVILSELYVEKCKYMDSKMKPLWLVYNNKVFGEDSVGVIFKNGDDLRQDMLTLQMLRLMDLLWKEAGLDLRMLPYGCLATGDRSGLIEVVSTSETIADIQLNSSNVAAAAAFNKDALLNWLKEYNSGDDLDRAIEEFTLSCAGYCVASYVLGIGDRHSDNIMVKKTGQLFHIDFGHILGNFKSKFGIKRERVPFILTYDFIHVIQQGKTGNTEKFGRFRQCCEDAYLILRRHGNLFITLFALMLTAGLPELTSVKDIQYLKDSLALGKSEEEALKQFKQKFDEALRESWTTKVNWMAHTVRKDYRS
Chain of p110β (P27986 whole entry partner, species assumed, canonical isoform): as the sequence (P27986 whole entry partner, species assumed, canonical isoform) above

[4] = 36 consecutive days, 4T1 tumour-bearing mice
[5] = 75 mg/kg, treatment after palpable disease

Compound | IC50 ([1]; human whole blood, anti-IgM, FACS for CD69) [nM] | therapeutic impact in patients [2] | IC50 ([1]; Homo sapiens) [nM] | body weight loss (4T1 tumour; [4]) | tolerability of long-term administration (4T1 tumour; [4]) | 4T1 metastasis (4T1 tumour; 36 days) | 4T1 tumour growth (4T1 tumour; 36 days) | incidence of metastases and other disease-associated pathologies [3, 5] | survival of KPC mice [3, 5] | infiltrating CD8+ T cells in pancreatic lesions ([3]; 14 days after treatment) | levels of CD44high CD8+ lymphocytes in the draining lymph nodes ([3]; after 7 days of treatment) | relative abundance of peripheral Treg in lymph nodes ([3]; after 7 days of treatment) | Ki (p110δ) [nM] | in vitro growth inhibition of 4T1 cells (4T1 cells) | Ki (p110α) [nM] | activity against 72 protein kinases (72 protein kinases) | IC50 (p110γ) [nM] | Ki (p110γ) [nM] | IC50 (p110β) [nM] | Ki (p110β) [nM]
Cc1ccccc1-n1c(Cn2cnc3c(N)ncnc32)nc2cccc(C)c2c1=O [IC87114] | 3500 |  |  |  |  |  |  |  |  |  |  |  |  |  |  |  |  |  |  | 
CC[C@H](Nc1ncnc2[nH]cnc12)c1nc2cccc(F)c2c(=O)n1-c1ccccc1 [Idelalisib] |  | impressive therapeutic impact | 60 |  |  |  |  |  |  |  |  |  |  |  |  |  |  |  |  | 
Fc1ccc2[nH]ccc2c1-c1nc(N2CCOCC2)c2sc(CN3CCN(CC4CC4)CC3)cc2n1 [PI-3065] |  |  | 38 | did not induce weight loss | well-tolerated | suppressed | suppressed | reduced | prolonged survival | relatively more | higher levels | reduced | 1.5 | not growth-inhibited | 110 | No significant activity | > 10000 | 940 | 600 | 130
